Experimental data published in publication PMC5084759 (British Journal of Haematology, 2016).

What was measured:
[1] = Safety and tolerability: adverse events; type: in vivo, human; details: for On-study deaths: first dose to 30 d after last dose
Summary of the method: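 The safety population was all patients given ≥1 dose: a single 3 mg dose in Part A, then optional Part B dosing at 4, 3 or 2·3 mg on days 1, 8 and 15 of 28-d cycles, with or without dexamethasone. AEs, including SAEs, were recorded throughout treatment up to 30 d after the last dose and graded by NCI CTCAE v4.03.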

[2] = ref Gupta et al, 2013; cited from earlier work
[3] = Haemodialysis clearance, pre- and post-dialyser plasma samples in ESRD patients; type: in vivo, human
[4] = test system: relapsed and/or refractory multiple myeloma; assay: Myeloma disease response; type: in vivo, human
Summary of the method: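 Part B dosing was oral ixazomib 4, 3 or 2·3 mg on days 1, 8 and 15 of 28-d cycles. Some patients also received dexamethasone 40 mg (20 mg if >75 years) on days 1, 8, 15 and 22 at investigator discretion. Investigators assessed response by IMWG uniform criteria across all cycles, with one bone marrow assessment to document CR. DOR ran from first CR/VGPR/PR to first progression.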

[5] = Single-dose plasma pharmacokinetics of oral ixazomib; type: in vivo, human; details: for Total AUC0-last, geometric mean (% CV): single 3 mg oral dose
Summary of the method: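 Groups were CrCl ≥90 or <30 ml/min (Cockcroft–Gault) or on haemodialysis. Each patient took a single oral 3 mg dose fasted with about 240 ml water. Plasma was sampled pre-dose to 336 h and assayed by LC-MS/MS (0·5–500 ng/ml). Cmax and AUC0-last came from non-compartmental analysis. Group ratios of geometric means (90% CI) came from ANOVA on log-transformed parameters, with normal function as reference.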

[6] = CrCl 30-89 ml/min; ref Gupta et al, 2015b; cited from earlier work
[7] = Stability of ixazomib in dialysate fluid; type: physicochemical; details: dialysate fluid used in haemodialysis
[8] = test system: CYP3A; details: supra-therapeutic concentrations; ref unpublished observations; cited from earlier work
[9] = test system: CYP1A2; details: supra-therapeutic concentrations; ref unpublished observations; cited from earlier work
[10] = severe RI/ESRD patients versus patients with normal renal function

CC(C)C[C@H](NC(=O)CNC(=O)c1cc(Cl)ccc1Cl)B(O)O [ixazomib]
Any TEAE ([1]; ESRD (N = 7)): 6 (86) n (%)
Any TEAE, Grade ≥3 ([1]; ESRD (N = 7)): 4 (57) n (%)
Drug-related SAE ([1]; ESRD (N = 7)): 0 n (%)
SAE ([1]; ESRD (N = 7)): 3 (43) n (%)
Study drug-related TEAE ([1]; ESRD (N = 7)): 4 (57) n (%)
Study drug-related TEAE, Grade ≥3 ([1]; ESRD (N = 7)): 1 (14) n (%)
TEAE resulting in ixazomib discontinuation ([1]; ESRD (N = 7)): 0 n (%)
TEAE resulting in ixazomib dose reduction ([1]; ESRD (N = 7)): 0 n (%)
TEAE: Anaemia ([1]; ESRD (N = 7)): 2 (29) n (%)
TEAE: Arthralgia ([1]; ESRD (N = 7)): 1 (14) n (%)
TEAE: Constipation ([1]; ESRD (N = 7)): 1 (14) n (%)
TEAE: Diarrhoea ([1]; ESRD (N = 7)): 1 (14) n (%)
TEAE: Dizziness ([1]; ESRD (N = 7)): 1 (14) n (%)
TEAE: Dyspnoea ([1]; ESRD (N = 7)): 1 (14) n (%)
TEAE: Fatigue ([1]; ESRD (N = 7)): 1 (14) n (%)
TEAE: Hypotension ([1]; ESRD (N = 7)): 1 (14) n (%)
TEAE: Nausea ([1]; ESRD (N = 7)): 2 (29) n (%)
TEAE: Peripheral oedema ([1]; ESRD (N = 7)): 0 n (%)
TEAE: URT infection ([1]; ESRD (N = 7)): 1 (14) n (%)
TEAE: Vomiting ([1]; ESRD (N = 7)): 2 (29) n (%)
On-study deaths ([1]; ESRD (N = 7)): 1 (14) n (%)
Dose reductions for ixazomib or dexamethasone ([1]; ESRD group): no dose reductions
Incidence of AE anaemia ([1]; ESRD group): 29%
Incidence of grade ≥3 AEs ([1]; ESRD group): 57%
Incidence of serious AEs ([1]; ESRD group): 43%
On-study deaths, number ([1]; ESRD group): 1
Investigator-attributed drug-related anaemia ([1]; ESRD patients): 0%
Incidence of TEAE anaemia ([1]; all 41 patients): 22%
Incidence of TEAE diarrhoea ([1]; all 41 patients): 39%
Incidence of TEAE fatigue ([1]; all 41 patients): 29%
Incidence of TEAE nausea ([1]; all 41 patients): 34%
Incidence of TEAE vomiting ([1]; all 41 patients): 32%
Incidence of grade ≥3 TEAE anaemia ([1]; all 41 patients): 15%
Incidence of grade ≥3 TEAE decreased platelet count ([1]; all 41 patients): 7%
Incidence of grade ≥3 TEAE hypotension ([1]; all 41 patients): 7%
Patients with a TEAE of any grade ([1]; all 41 patients): 95%
Patients who developed peripheral neuropathy ([1]; all 41 patients (six patients)): 15%
Incidence of study drug-related TEAE diarrhoea ([1]; all patients): 29%
Incidence of study drug-related TEAE nausea ([1]; all patients): 29%
On-study deaths, number ([1]; all patients): three
Patients with at least 1 TEAE ([1]; four patients with solid tumours (three patients)): 75%
Any TEAE ([1]; normal renal function (N = 20)): 19 (95) n (%)
Any TEAE, Grade ≥3 ([1]; normal renal function (N = 20)): 9 (45) n (%)
Drug-related SAE ([1]; normal renal function (N = 20)): 3 (15) n (%)
SAE ([1]; normal renal function (N = 20)): 3 (15) n (%)
Study drug-related TEAE ([1]; normal renal function (N = 20)): 16 (80) n (%)
Study drug-related TEAE, Grade ≥3 ([1]; normal renal function (N = 20)): 7 (35) n (%)
TEAE resulting in ixazomib discontinuation ([1]; normal renal function (N = 20)): 2 (10) n (%)
TEAE resulting in ixazomib dose reduction ([1]; normal renal function (N = 20)): 4 (20) n (%)
TEAE: Anaemia ([1]; normal renal function (N = 20)): 1 (5) n (%)
TEAE: Arthralgia ([1]; normal renal function (N = 20)): 3 (15) n (%)
TEAE: Constipation ([1]; normal renal function (N = 20)): 5 (25) n (%)
TEAE: Diarrhoea ([1]; normal renal function (N = 20)): 9 (45) n (%)
TEAE: Dizziness ([1]; normal renal function (N = 20)): 1 (5) n (%)
TEAE: Dyspnoea ([1]; normal renal function (N = 20)): 2 (10) n (%)
TEAE: Fatigue ([1]; normal renal function (N = 20)): 5 (25) n (%)
TEAE: Hypotension ([1]; normal renal function (N = 20)): 1 (5) n (%)
TEAE: Nausea ([1]; normal renal function (N = 20)): 7 (35) n (%)
TEAE: Peripheral oedema ([1]; normal renal function (N = 20)): 2 (10) n (%)
TEAE: URT infection ([1]; normal renal function (N = 20)): 5 (25) n (%)
TEAE: Vomiting ([1]; normal renal function (N = 20)): 6 (30) n (%)
On-study deaths ([1]; normal renal function (N = 20)): 0 n (%)
AEs leading to ixazomib discontinuations ([1]; normal renal function group): 10%
AEs leading to ixazomib dose reductions ([1]; normal renal function group): 20%
Incidence of AE anaemia ([1]; normal renal function group): 5%
Incidence of grade ≥3 AEs ([1]; normal renal function group): 45%
Incidence of serious AEs ([1]; normal renal function group): 15%
Investigator-attributed drug-related anaemia ([1]; normal renal function group): 5%
Any TEAE ([1]; severe RI (N = 14)): 14 (100) n (%)
Any TEAE, Grade ≥3 ([1]; severe RI (N = 14)): 11 (79) n (%)
Drug-related SAE ([1]; severe RI (N = 14)): 2 (14) n (%)
SAE ([1]; severe RI (N = 14)): 6 (43) n (%)
Study drug-related TEAE ([1]; severe RI (N = 14)): 12 (86) n (%)
Study drug-related TEAE, Grade ≥3 ([1]; severe RI (N = 14)): 7 (50) n (%)
TEAE resulting in ixazomib discontinuation ([1]; severe RI (N = 14)): 4 (29) n (%)
TEAE resulting in ixazomib dose reduction ([1]; severe RI (N = 14)): 4 (29) n (%)
TEAE: Anaemia ([1]; severe RI (N = 14)): 6 (43) n (%)
TEAE: Arthralgia ([1]; severe RI (N = 14)): 2 (14) n (%)
TEAE: Constipation ([1]; severe RI (N = 14)): 3 (21) n (%)
TEAE: Diarrhoea ([1]; severe RI (N = 14)): 6 (43) n (%)
TEAE: Dizziness ([1]; severe RI (N = 14)): 4 (29) n (%)
TEAE: Dyspnoea ([1]; severe RI (N = 14)): 3 (21) n (%)
TEAE: Fatigue ([1]; severe RI (N = 14)): 6 (43) n (%)
TEAE: Hypotension ([1]; severe RI (N = 14)): 3 (21) n (%)
TEAE: Nausea ([1]; severe RI (N = 14)): 5 (36) n (%)
TEAE: Peripheral oedema ([1]; severe RI (N = 14)): 4 (29) n (%)
TEAE: URT infection ([1]; severe RI (N = 14)): 1 (7) n (%)
TEAE: Vomiting ([1]; severe RI (N = 14)): 5 (36) n (%)
On-study deaths ([1]; severe RI (N = 14)): 2 (14) n (%)
AEs leading to ixazomib discontinuations ([1]; severe RI group): 29%
AEs leading to ixazomib dose reductions ([1]; severe RI group): 29%
Incidence of AE anaemia ([1]; severe RI group): 43%
Incidence of grade ≥3 AEs ([1]; severe RI group): 79%
Incidence of serious AEs ([1]; severe RI group): 43%
Investigator-attributed drug-related anaemia ([1]; severe RI group): 29%
On-study deaths, number ([1]; severe RI group): 2
Any TEAE ([1]; total (N = 41)): 39 (95) n (%)
Any TEAE, Grade ≥3 ([1]; total (N = 41)): 24 (59) n (%)
Drug-related SAE ([1]; total (N = 41)): 5 (12) n (%)
SAE ([1]; total (N = 41)): 12 (29) n (%)
Study drug-related TEAE ([1]; total (N = 41)): 32 (78) n (%)
Study drug-related TEAE, Grade ≥3 ([1]; total (N = 41)): 15 (37) n (%)
TEAE resulting in ixazomib discontinuation ([1]; total (N = 41)): 6 (15) n (%)
TEAE resulting in ixazomib dose reduction ([1]; total (N = 41)): 8 (20) n (%)
TEAE: Anaemia ([1]; total (N = 41)): 9 (22) n (%)
TEAE: Arthralgia ([1]; total (N = 41)): 6 (15) n (%)
TEAE: Constipation ([1]; total (N = 41)): 9 (22) n (%)
TEAE: Diarrhoea ([1]; total (N = 41)): 16 (39) n (%)
TEAE: Dizziness ([1]; total (N = 41)): 6 (15) n (%)
TEAE: Dyspnoea ([1]; total (N = 41)): 6 (15) n (%)
TEAE: Fatigue ([1]; total (N = 41)): 12 (29) n (%)
TEAE: Hypotension ([1]; total (N = 41)): 5 (12) n (%)
TEAE: Nausea ([1]; total (N = 41)): 14 (34) n (%)
TEAE: Peripheral oedema ([1]; total (N = 41)): 6 (15) n (%)
TEAE: URT infection ([1]; total (N = 41)): 7 (17) n (%)
TEAE: Vomiting ([1]; total (N = 41)): 13 (32) n (%)
On-study deaths ([1]; total (N = 41)): 3 (7) n (%)
PK interaction between ixazomib and dexamethasone [2]: no PK interaction
Haemodialysis clearance as share of overall systemic clearance ([3]; ESRD patients requiring haemodialysis): less than 10%
Ixazomib concentrations in pre- versus post-dialyser samples ([3]; ESRD patients, 4-h haemodialysis session about 24-28 h after dose): similar
clearance ([3]; human, plasma, oral, 3 mg): < 2 mL/min
Patients with a response ([4]; normal renal function or ESRD groups (3 and 4 response-evaluable)): no patients
Patients with a PR ([4]; severe RI, 11 response-evaluable): five
Total systemic exposure, higher versus normal renal function [5, 10]: 39%
Unbound systemic exposure, higher versus normal renal function [5, 10]: 38%
Total AUC0-last, geometric mean (% CV) ([5]; ESRD (n = 6)): 783 (35) h·ng/ml
Total AUC0-last, geometric mean (% CV) ([5]; normal renal function (n = 15)): 575 (38) ^c h·ng/ml
Total AUC0-last, geometric mean (% CV) ([5]; severe RI (n = 10)): 813 (51) ^d h·ng/ml
Ixazomib clearance in patients with mild or moderate RI [6]: not altered
Stability in dialysate [7]: instability
Contribution to in vitro metabolism of ixazomib [8]: primary contributors
Contribution to in vitro metabolism of ixazomib [9]: primary contributors
